The test system of data set [1] is Mus musculus. The experiment in a line: Antinociceptive activity in Swiss Webster mouse assessed as increase in latency time at 5 mg/kg, ip measured after 1 hr by hot plate test. The data set is classed as functional, organism-based. Further details: dose 5 mg/kg. Summed up: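 Hot plate held at 55 ± 1 °C; male Swiss Webster mice; reaction time to hind paw licking or jumping recorded before and after ip dosing (vehicle 5% DMSO in saline); data as difference from baseline; 10 s cutoff; n = 6; two-way ANOVA with Bonferroni.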

The subject of data set [2] is Mus musculus. The experiment in a line: Antinociceptive activity in Swiss Webster mouse assessed as inhibition of formalin-induced late phase pain response at 5 mg/kg, ip dosed 40 mins before formalin injection. Details: dose 5 mg/kg. The data set is classed as functional, organism-based. An outline of the steps:
(§1)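 Mice acclimated 30 min in chamber, dosed ip 40 min before sc injection of 20 μL 2.5% formalin into dorsal hind paw; licking time of injected paw scored 0−10 min (early phase) and 10−30 min (late phase); n = 7−10; ANOVA with Tukey.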

Data set [3] has as its system Mus musculus. The experiment in a line: Antinociceptive activity in Swiss Webster mouse assessed as inhibition of formalin-induced early phase pain response at 5 mg/kg, ip dosed 40 mins before formalin injection. The data set is classed as functional, organism-based. Further details: dose 5 mg/kg. An outline of the steps:
as §1

For data set [4], the system named is Mus musculus. The experiment in a line: Antinociceptive activity in Swiss Webster mouse assessed as increase in reaction time at 5 mg/kg, ip measured after 3 hrs by tail flick test. The data set is classed as functional, organism-based. Details: dose 5 mg/kg. Summed up: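 Mice habituated to restraint cylinder 20 min/day for 5 days; distal 2 cm of tail immersed in 48 ± 0.5 °C water; tail withdrawal latency measured before and after ip dosing (5% DMSO/saline vehicle); 10 s cutoff; n = 6; two-way ANOVA with Bonferroni.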

The test system of data set [5] is Mus musculus. Kind of data set: Antinociceptive activity in Swiss Webster mouse assessed as inhibition of acetic acid-induced abdominal constrictions at 10 mg/kg, ip dosed 40 mins before acetic acid injection. The data set is classed as functional, organism-based. Further details: dose 10 mg/kg. Particulars: Abdomen. Summed up: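 Male Swiss Webster mice dosed ip 40 min before ip acetic acid 0.8% v/v (10 mL/kg). Writhes (abdominal contraction with hind limb stretching) counted 0–30 min after injection in a glass cylinder. Mean writhing scores ± SEM, n = 10 per group; ANOVA with Tukey.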

In data set [6] the test system is Mus musculus. The experiment in a line: Antinociceptive activity in Swiss Webster mouse assessed as inhibition of formalin-induced late phase pain response at 10 mg/kg, ip dosed 40 mins before formalin injection. Further details: dose 10 mg/kg. The data set is classed as functional, organism-based. Summed up:
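Mice acclimated 30 min, dosed ip 40 min before 20 μL 2.5% formalin sc into dorsal hind paw. Licking time of injected paw scored 10–30 min (late phase), mirror-aided observation. Mean ± SEM, n = 7−10; ANOVA with Tukey.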

For data set [7], the system named is Mus musculus. The experiment in a line: Antiinflammatory activity in Swiss Webster mouse assessed as reduction in paw edema at 2 mg/kg, ip dosed 40 mins before CFA injection and measured 2 to 6 hrs post CFA stimulus. Further details: dose 2 mg/kg. The data set is classed as functional, organism-based. An outline of the steps:
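Male Swiss Webster mice given drug ip (dexamethasone in 10% ethanol in saline) 40 min before intraplantar CFA (20 μL). Paw volume by plethysmometer before and after CFA, at 2, 4, 6 h; expressed as percent increase in paw volume. Mean ± SEM, n = 6; two-way ANOVA with Bonferroni.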

The test system of data set [8] is Mus musculus. Kind of data set: Antiinflammatory activity in Swiss Webster mouse assessed as reduction in hyperalgesia at 2 mg/kg, ip dosed 40 mins before CFA injection and measured 2 to 6 hrs post CFA stimulus. The data set is classed as functional, organism-based. Details: dose 2 mg/kg. Summed up:
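Male Swiss Webster mice (22−28 g) given drug ip (dexamethasone in 10% ethanol in saline) 40 min before 20 μL CFA (1 mg/mL heat-killed M. tuberculosis in paraffin oil/mannide monooleate) sc into right hind paw plantar region. Mechanical threshold by von Frey filaments, up−down method, at 2, 4, 6 h. Mean ± SEM, n = 6; two-way ANOVA with Bonferroni.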

Data set [9] concerns Mus musculus. Kind of data set: Reduction in TNFalpha level in Swiss Webster mouse 2 mg/kg, ip dosed 40 mins before CFA injection and measured 3 hrs post CFA stimulus by ELISA method. The data set is classed as functional, organism-based. Details: dose 2 mg/kg. Particulars: at 2 mg/kg. Summed up: (§2)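 Mice dosed ip (dexamethasone in 10% ethanol in saline) 40 min before intraplantar CFA; paw skin removed under terminal halothane anesthesia, homogenized 100 mg/mL in PBS with 0.4 M NaCl, 0.05% Tween 20 and protease inhibitors, centrifuged 3000g 10 min, supernatant frozen −70 °C; cytokine by ELISA as pg/mL. n = 6; two-way ANOVA with Bonferroni.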

In data set [10] the test system is Mus musculus. Kind of data set: Reduction in IL1-beta level in Swiss Webster mouse 2 mg/kg, ip dosed 40 mins before CFA injection and measured 3 hrs post CFA stimulus by ELISA method. The data set is classed as functional, organism-based. Further details: dose 2 mg/kg. The following applies: at 2 mg/kg. An outline of the steps:
as §2
(An ELISA detects its analyte on a solid surface through an enzyme-linked reagent.)

Data set [11] relates to Mus musculus. The experiment in a line: CNS toxicity in Swiss Webster mouse assessed as reduction in motor performance at 10 mg/kg, ip after 40 mins by open field test. Details: dose 10 mg/kg, route intraperitoneal. The following applies: in vivo. The data set is classed as organism-based. An outline of the steps:
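Open-field test 40 min after ip dosing: mice placed singly in 40 × 60 × 50 cm box with 12 floor squares; squares crossed with all four paws counted over 3 min; n = 6; one-way ANOVA with Tukey.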

The test system of data set [12] is Mus musculus. The experiment in a line: CNS toxicity in Swiss Webster mouse assessed as reduction in motor performance at 10 mg/kg, ip after 40 mins by rotarod test. The data set is classed as organism-based. Further details: dose 10 mg/kg, route intraperitoneal. The following applies: in vivo. Summed up:
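Rota-rod test: 3 cm bar at 8 rpm; mice pre-selected 24 h earlier by remaining on bar for two consecutive 120 s periods; placed on rod 40 min after ip dosing; time on bar recorded up to 120 s; n = 6; one-way ANOVA with Tukey.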
A general note: The rotarod test checks motor coordination on a turning rod.

The values below come from ChEMBL document CHEMBL3351240, “Antinociceptive properties of physalins from Physalis angulata” (J Nat Prod, 2014).

Calls of active or inactive are those of the source.

Take `CN1CC[C@]23c4c5ccc(O)c4O[C@H]2[C@@H](O)C=C[C@H]3[C@H]1C5`: the result in the data set on Mus musculus [1] and in the data set on Mus musculus [4] was Active. The inhibition result with Mus musculus [2] and in the data set with Mus musculus [3] was “Active” each time.

Consider `COc1ccc2c(c1)c(CC(=O)O)c(C)n2C(=O)c1ccc(Cl)cc1`, for which the inhibition entry in the data set with Mus musculus [5] and with Mus musculus [6] was “Active” throughout.

Turning to `C[C@@H]1C[C@H]2[C@@H]3CCC4=CC(=O)C=C[C@]4(C)[C@@]3(F)[C@@H](O)C[C@]2(C)[C@@]1(O)C(=O)CO`, the inhibition result with Mus musculus [7], with Mus musculus [8], in the data set on Mus musculus [9] and with Mus musculus [10] was “Active” in each case.

Turning to `CN1C(=O)CN=C(c2ccccc2)c2cc(Cl)ccc21` [DIAZEPAM], the Activity result in the data set on Mus musculus [11] and with Mus musculus [12] was “Toxic” in each case.
